Assay outcomes deposited in PubChem BioAssay by Johns Hopkins Ion Channel Center.
Rows were chosen to be rich in hits. Some 2.3% of all compounds tested hit in one or more screens of this group.
TRPC4 act: activators of mouse TRPC4 channel; Q9QUQ5; HEK293 TRPC4beta/mu-opioid, Fluo4 calcium fluorescence; stronger effect = higher value; B-score at 10 µM; 310,000 compounds, 0.49% hits; AID 2237;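 active means B-score above 5 SD of library B-scores, and initial fluorescence ratio not above library mean plus 5 SD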;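 further: positive B-score marks a calcium rise read as TRPC4 activation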
Target sequence (Q9QUQ5 whole entry, looked up): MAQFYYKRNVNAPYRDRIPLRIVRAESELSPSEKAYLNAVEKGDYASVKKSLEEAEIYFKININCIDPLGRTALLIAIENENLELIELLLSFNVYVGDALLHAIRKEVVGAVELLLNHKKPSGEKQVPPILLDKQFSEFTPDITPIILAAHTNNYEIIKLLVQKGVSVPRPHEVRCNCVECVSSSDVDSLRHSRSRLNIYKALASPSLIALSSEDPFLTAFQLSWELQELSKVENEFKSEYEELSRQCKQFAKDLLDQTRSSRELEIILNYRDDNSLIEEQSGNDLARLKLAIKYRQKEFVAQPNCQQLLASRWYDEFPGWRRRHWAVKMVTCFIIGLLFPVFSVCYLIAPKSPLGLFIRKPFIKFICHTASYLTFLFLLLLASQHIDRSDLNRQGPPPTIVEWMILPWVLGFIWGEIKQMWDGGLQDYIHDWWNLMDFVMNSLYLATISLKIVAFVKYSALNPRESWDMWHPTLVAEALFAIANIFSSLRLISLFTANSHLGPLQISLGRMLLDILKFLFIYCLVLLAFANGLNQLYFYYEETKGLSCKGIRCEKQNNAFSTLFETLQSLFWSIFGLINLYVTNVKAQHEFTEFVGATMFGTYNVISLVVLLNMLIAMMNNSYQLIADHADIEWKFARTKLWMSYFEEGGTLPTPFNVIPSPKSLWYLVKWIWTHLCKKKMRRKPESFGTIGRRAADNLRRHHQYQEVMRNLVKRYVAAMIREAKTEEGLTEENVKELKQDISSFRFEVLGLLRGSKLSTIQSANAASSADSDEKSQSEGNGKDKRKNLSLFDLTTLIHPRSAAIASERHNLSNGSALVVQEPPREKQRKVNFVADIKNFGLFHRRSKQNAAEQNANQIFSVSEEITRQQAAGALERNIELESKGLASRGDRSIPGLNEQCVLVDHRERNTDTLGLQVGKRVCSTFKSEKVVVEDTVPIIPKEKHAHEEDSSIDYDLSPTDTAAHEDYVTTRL
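System: HEK293 cells stably co-expressing mouse TRPC4beta and mu-opioid receptor; Schedule: Fluo4 dye loading 45 min at room temperature, 110 s recording; Detection: Fluo4 fluorescence, kinetic; Evaluation: B-scored integrated calcium fluorescence ratio; Controls: buffer (low) and maximal DAMGO (high).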
TRPC4 potent: allosterically enhances the mouse TRPC4 cation channel; Q9QUQ5; HEK293 TRPC4beta/mu-opioid, DAMGO EC20, Fluo-4 Ca2+ flux; stronger effect = higher value; AID 2227; B-score at 10 µM; 310,000 compounds, 0.42% hits;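 active means B-score of calcium response area above 5 SD of library B-scores, with initial fluorescence ratio within 5 SD of library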
TRPC6 inh: mouse TRPC6 channel inhibition; AID 2553; 310,000 compounds, 1.1% hits; B-score at 10 µM; Q61143; HEK293-TRPC6, membrane potential dye, ACh-evoked depolarization; stronger effect = lower value;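 active means B-score under library mean minus 3 SD, initial fluorescence not abnormally high, positive integrated signal ratio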;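 further: B-score derived from integrated fluorescence ratio over the kinetic read; more negative B-score means stronger inhibition of depolarization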
TRPC4 block: inhibitors of mouse TRPC4 channel | Q9QUQ5 | HEK293 TRPC4beta/mu-opioid, DAMGO-evoked Fluo4 calcium flux; stronger effect = lower value | B-score at 10 µM | 300,000 compounds, 0.39% hits | AID 2247;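 active means B-score over 3 SD under the library average, no early fluorescence shift, positive overall ratio signal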
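Assay system: Stable TRPC4beta/mu-opioid receptor HEK293 cells | Reagent: DAMGO in two steps, submaximal then maximal | Compound dosing: Single concentration per test compound | Signal: Fluo4 Ca2+ flux fluorescence | Evaluation: Per-well B score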
TRPC6 act: activators of mouse TRPC6 channel | HEK293-TRPC6 membrane potential dye fluorescence; stronger effect = higher value | B-score at 10 µM | 310,000 compounds, 0.13% hits;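 active means B-score of the integrated fluorescence ratio above library mean plus 3 SD, and starting fluorescence ratio within library mean plus 5 SD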;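 further: higher score means more depolarization so channel activation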
TRPC4 sel inh 2: mouse TRPC4 off-target activity of TRPC6 inhibitors, second screen; shares compounds with TRPC6 inh; HEK293 TRPC4/MOR, membrane potential dye fluorescence; channel activated by saturating DAMGO dose; inhibition, % at 10 µM; 920 compounds, 42% hits; AID 2776;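 active means compounds whose fluorescence signal differed from control wells by over 3 SD, either direction, in both duplicate plates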
TRPC4 spec: tests whether TRPC6 inhibitors also affect mouse TRPC4 | activity change, negative = inhibition, % at 10 µM | 920 compounds, 61% hits | shares compounds with TRPC6 inh | AID 2777 | HEK293 TRPC4/mu-opioid, membrane potential fluorescence;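 active means rise or fall in signal beyond 3 SD of buffer-only wells in both replicate plates, either sign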;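 further: integrated kinetic ratio of fluorescence range over baseline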
HEK293 MPD ctr 2-1: second check of TRPC6 inhibitor effects in parental HEK293 cells | signal change vs control, % at 10 µM | 920 compounds, 31% hits | parental HEK293 membrane potential dye fluorescence; maximal acetylcholine challenge after compound addition | shares compounds with TRPC6 inh;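 active means membrane potential signal moving either way by over 3 SD of the maximum-effect control, in both duplicate plates, meaning non-specific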
HEK293 MPD ctr-1: parental HEK293 nonspecific activity of TRPC6 inhibitors; 920 compounds, 60% hits; parental HEK293 membrane potential dye fluorescence; shares compounds with TRPC6 inh; membrane potential signal change, % at 10 µM;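 active means membrane potential signal shifting up or down by more than 3 SD of buffer-only wells, on both duplicate plates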
HEK293 MPD ctr-2: parental HEK293 nonspecific activity of TRPC6 modulators; 2,400 compounds, 51% hits; AID 488924; membrane potential signal change, % at 10 µM; shares compounds with TRPC6 inh; membrane potential dye fluorescence;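 active means membrane potential signal moves up or down beyond 5 SD from buffer-only wells, on both duplicate plates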
HEK293 MPD ctr 2-2: parental HEK293 nonspecific activity of TRPC6 modulators, second screen; AID 488926; inhibition, % at 10 µM; shares compounds with TRPC6 inh; 2,400 compounds, 14% hits; membrane potential dye fluorescence; after compound, maximal acetylcholine stimulation;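 active means membrane potential signal drops by more than 5 SD from the mean control signal, in both duplicate plates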
TRPC4/MOR mod: selectivity of TRPC6 modulators against mouse TRPC4; shares compounds with TRPC6 inh; HEK293 TRPC4/mu-opioid, membrane potential fluorescence; percent change from control (negative = decrease, positive = increase), % at 10 µM; 2,400 compounds, 69% hits; AID 488927;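 active means membrane potential signal moved up or down beyond 5 SD of buffer control wells, in both duplicate plates, actives on both sides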
TRPC4 ctr inh 2: mouse TRPC4 off-target activity of TRPC6 modulators, second screen | inhibition, % at 10 µM | AID 488928 | HEK293 TRPC4/mu-opioid, membrane potential dye fluorescence; stimulated with maximal-effect DAMGO | 2,400 compounds, 55% hits | shares compounds with TRPC6 inh;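 active means drop in membrane potential signal beyond 5 SD of the control wells in both duplicate plates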;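 further: TRPC4 counter screen for TRPC6 hits run under conditions tuned for TRPC6 not TRPC4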
TRPC6 block conf: confirmation of mouse TRPC6 inhibitors; shares compounds with TRPC6 inh; HEK293-TRPC6, membrane potential dye, ACh-evoked depolarization; inhibition, % at 10 µM; 3,300 compounds, 43% hits; AID 488960;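 active means fluorescence ratio falls more than 5 SD below the full-stimulation control mean, in both duplicate runs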;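 further: integrated fluorescence ratio of peak minus minimum over baseline after agonist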
TRPC6 act confirm: mouse TRPC6 activator confirmation | shares compounds with TRPC6 inh | HEK293-TRPC6 membrane potential dye fluorescence, FDSS | activation, % at 10 µM | 2,800 compounds, 11% hits;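 active means ratio signal rise beyond 5 SD above unstimulated control wells' mean, seen in both duplicate runs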
A number is an active result; . = inactive; / = no result shown.

SMILES	TRPC4 act	TRPC4 potent	TRPC6 inh	TRPC4 block	TRPC6 act	HEK293 MPD ctr-2	HEK293 MPD ctr 2-2	TRPC4/MOR mod	TRPC4 ctr inh 2	TRPC6 block conf	TRPC6 act confirm	others
Cc1ccccc1Nc1c(-c2cccnc2)nc2ccccn12	.	.	-5.6	.	.	-132%	.	-14%	66%	.	.
COC(=O)c1ccc(S(=O)(=O)N2CCN(C)CC2)n1C	.	.	.	.	.	/	/	/	/	/	/
Cn1c(SCC(=O)N2CCOCC2)nc2sc3c(c2c1=O)CCCC3	.	.	-8.8	.	.	/	/	/	/	.	.	TRPC4 sel inh 2=.;TRPC4 spec=.;HEK293 MPD ctr 2-1=.;HEK293 MPD ctr-1=.
O=CN(c1ccccc1)c1ccc2ccccc2c1	.	.	.	.	.	/	/	/	/	/	/
Cc1ccccc1Nc1c(-c2cccnc2)nc2ccc(Br)cn12	.	.	.	.	.	/	/	/	/	/	/
COP(=O)(OC)c1nc(-c2cccc3ccccc23)oc1N1CCCCC1	.	.	.	.	.	/	/	/	/	/	/
Cc1cccc2c1Sc1ccc(Cl)cc1CC2N1CCNCC1 (stereo not drawn)	.	.	-5.12	.	.	.	.	.	61.0%	43.0%	.
Cc1nc2cc(CO)ccc2n1C	.	.	.	.	.	/	/	/	/	/	/
CC1CCCN(Cc2c(O)ccc3c(=O)c(-c4nc5ccccc5s4)c(N)oc23)C1 (stereo not drawn)	.	.	-5.83	.	.	.	.	.	48.0%	.	.
O=C(CCOc1ccccc1)NCC(c1ccco1)N1CCCCC1 (stereo not drawn)	.	.	-5.6	.	.	.	.	12%	.	.	/
C=CC[N+]1(CC#CCOC(c2ccccc2)c2ccccc2)CCOCC1	.	.	-5.5	.	.	.	.	-16%	.	37%	.
OC(CC#CCN1CCCCC1)(c1ccccc1)c1ccccc1	.	.	.	.	.	/	/	/	/	/	/
O=C(O)c1cccc(-c2ccc(/C=N/Nc3ccc([N+](=O)[O-])cc3)o2)c1	.	.	.	.	.	/	/	/	/	/	/
Cc1cc(NCCN2CCOCC2)c2ccc3ccccc3c2n1	.	.	-6.5	.	.	-93.5%	65.0%	-26.0%	70.5%	57.0%	.
Cc1oc(-c2ccc(Cl)cc2)nc1CN1CCCC(C(=O)NCc2ccco2)C1 (stereo not drawn)	.	.	-6.7	.	16	114%	.	20%	51%	47%	92%
NCCCCCc1nnc(SCC(=O)Nc2cccc(Cl)c2)o1	.	.	.	.	.	/	/	/	/	/	/
Clc1ccc(-[n+]2c(-c3cccc(Br)c3)[nH]c3nc4ccccc4nc32)cc1	.	.	-5.1	.	.	.	.	.	38%	.	.
COc1ccc(CNC(=O)CCC(=O)Nc2cccnc2)cc1	.	.	.	.	.	/	/	/	/	/	/
Cc1ccccc1C(=O)NCCSc1ccccc1	.	.	-7.5	.	.	/	/	/	/	.	.	TRPC4 sel inh 2=.;TRPC4 spec=3.9%;HEK293 MPD ctr 2-1=.;HEK293 MPD ctr-1=2.1%
N#CC1=C(N)S[C@@H](C(=O)c2ccc(F)cc2)[C@@H]1c1cccs1	.	.	-6.5	.	.	.	.	.	.	.	.
CCOCCCNc1nc2nc3ccc(C)cn3c(=O)c2cc1C(=O)NCC1CCCO1 (stereo not drawn)	.	.	-5.5	.	.	149%	61%	24%	.	.	/
CC(C)(CNc1ccc(C(F)(F)F)cc1[N+](=O)[O-])N1CCOCC1	.	.	.	.	.	/	/	/	/	/	/
C(=N\Nc1nc(Nc2ccccc2)nc(N2CCOCC2)n1)/c1c[nH]c2ccccc12	.	11	-6.08	.	.	.	.	-20.0%	49.0%	47.5%	.
O=C(OCc1ccccc1)C1=NNC2C(=O)N(Cc3ccccc3)C(=O)C12 (stereo not drawn)	.	.	.	.	.	/	/	/	/	/	/
Cc1cc(-c2ccc(C)c(S(=O)(=O)NCCCN3CCN(c4ccccc4)CC3)c2)on1	.	.	.	.	.	/	/	/	/	/	/
SMILES	TRPC4 act	TRPC4 potent	TRPC6 inh	TRPC4 block	TRPC6 act	HEK293 MPD ctr-2	HEK293 MPD ctr 2-2	TRPC4/MOR mod	TRPC4 ctr inh 2	TRPC6 block conf	TRPC6 act confirm	others
Cc1onc(-c2c(Cl)cccc2Cl)c1C(=O)O/N=C(\C#N)c1c(Cl)cccc1Cl	.	.	.	.	.	/	/	/	/	/	/
Cc1cccn2c(=O)c3cc(C(=O)NCCN4CCOCC4)c(=N)n(CCCN4CCOCC4)c3nc12	.	.	-5	.	.	189%	164%	32%	46%	61%	/
Cc1cccc2cc3c(nc12)-c1ccccc1C3=O	.	.	.	.	.	/	/	/	/	/	/
O=C(COc1ccc2ccccc2c1)Nc1ccccc1C(=O)O	.	.	.	.	.	/	/	/	/	/	/
COc1ccc(-c2csc(NC(=O)CSc3nc(C)nc4sc(C(=O)O)c(C)c34)n2)cc1	.	.	.	.	.	/	/	/	/	/	/
O=C(c1ccco1)N1CCN(C(=O)c2ccccc2Oc2ccccc2)CC1	.	.	-8.1	.	.	/	/	/	/	62%	/	TRPC4 sel inh 2=.;TRPC4 spec=13%;HEK293 MPD ctr 2-1=.;HEK293 MPD ctr-1=6.7%
O=C1CN(Cc2ccccc2)C(=NCc2ccco2)S1	.	.	.	.	.	/	/	/	/	/	/
O=C1OC(CO)CN1Cc1ccccc1 (stereo not drawn)	.	.	.	.	.	/	/	/	/	/	/
Cc1ccc(S(=O)(=O)Nc2ccc(NC(=O)CN3CCCCC3)cc2)cc1	.	.	-6.8	.	13	.	.	8.5%	.	83%	118%
Cc1ccccc1Nc1c(-c2ccncc2)nc2ccc(Br)cn12	.	.	-7	.	.	-131%	.	-39%	94%	64%	.
CC(C)COc1ccc(C(=O)OC2CC(C)(C)OCC2CN(C)C)cc1 (stereo not drawn)	.	.	.	.	14	300%	.	46%	42%	.	136%
